Series [1] addresses CYP2C19 (Homo sapiens, UniProt P33261). Nature of the series: Reversible inhibition of CYP2C19 in human liver microsomes at 10 uM after 20 mins in presence of NADPH by LC-MS/MS analysis. The class given is ADME. The following applies: liver microsomes. (In general: Liver microsomes are a subcellular fraction often used to study metabolism.)
For series [2], the system named is NCI-H1993. Nature of the series: Growth inhibition of human NCI-H1993 cells after 72 hrs by CCK-8 assay. It is filed as functional, cell-based. As to conditions: nci-h1993. For orientation: Tetrazolium dyes change colour on reduction, which living cells bring about.
Series [3] has as its system SNU-5. Nature of the series: Growth inhibition of human SNU5 cells after 72 hrs by CCK-8 assay. The class given is functional, cell-based. As to conditions: snu-5.
A short description of series [4]: Intrinsic clearance in human liver microsomes assessed per mg protein at 1 uM preincubated for 5 mins followed by NADPH addition measured after 5 to 30 mins by LC-MS/MS analysis. As to conditions: read-out: CLH. The class given is ADME, microsome. Summed up:
(§1)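 Microsomes (0.5 mg/ml) with 1 µM compound were preincubated 5 min at 37°C in 100 mM phosphate buffer pH 7.4, then started with 1 mM NADPH. Samples were taken at 0, 5, 10 and 30 min, quenched with acetonitrile/tinidazole and run by LC-MS/MS. CLint = k / microsomal protein concentration. Midazolam was the positive control.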

The nature of series [5]: Intrinsic clearance in rat liver microsomes assessed per mg protein at 1 uM preincubated for 5 mins followed by NADPH addition measured after 5 to 30 mins by LC-MS/MS analysis. It is filed as ADME, microsome. As to conditions: read-out: CLH. Summed up:
as §1

Series [6] addresses T1, CYP3A4 (Homo sapiens, UniProt P08684). Nature of the series: Reversible inhibition of CYP3A4 in human liver microsomes at 10 uM after 20 mins in presence of NADPH by LC-MS/MS analysis. It is filed as ADME. The following applies: liver microsomes.
The target in series [7] is T1, CYP3A4. Nature of the series: Time dependent irreversible inhibition of CYP3A4 in human liver microsomes at 10 uM preincubated with compound followed by NADPH addition by LC-MS/MS analysis. The class given is ADME. The following applies: liver microsomes. Summed up: (§2)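 HLM (0.2 mg/ml) with 10 µM compound were preincubated 0, 5, 10 or 20 min at 37°C with 1 mM NADPH or PBS. Substrate cocktail (halved concentrations) plus NADPH was then added for 10 min. Metabolites were measured by LC-MS/MS. Kobs is the slope of relative activity versus preincubation time.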

The target of series [8] is T2, CYP1A2 (Homo sapiens, UniProt P05177).
T2 sequence (P05177 whole entry): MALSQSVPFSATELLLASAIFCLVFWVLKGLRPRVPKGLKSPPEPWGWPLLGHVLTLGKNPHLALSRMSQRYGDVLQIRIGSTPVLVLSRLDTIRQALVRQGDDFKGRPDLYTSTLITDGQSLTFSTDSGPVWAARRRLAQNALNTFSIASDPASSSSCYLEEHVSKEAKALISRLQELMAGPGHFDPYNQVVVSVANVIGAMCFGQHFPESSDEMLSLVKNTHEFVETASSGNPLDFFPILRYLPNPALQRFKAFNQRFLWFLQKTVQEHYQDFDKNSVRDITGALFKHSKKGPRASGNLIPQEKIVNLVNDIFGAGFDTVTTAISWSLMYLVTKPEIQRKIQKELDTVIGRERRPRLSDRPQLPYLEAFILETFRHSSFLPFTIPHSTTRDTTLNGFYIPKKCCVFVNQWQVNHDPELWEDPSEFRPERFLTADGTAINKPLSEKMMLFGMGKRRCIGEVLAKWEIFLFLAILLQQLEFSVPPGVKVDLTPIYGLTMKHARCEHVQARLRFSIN
Nature of the series: Time dependent irreversible inhibition of CYP1A2 in human liver microsomes at 10 uM preincubated with compound followed by NADPH addition by LC-MS/MS analysis. It is filed as ADME. As to conditions: liver microsomes. Summed up: as §2

Series [9] relates to Rattus norvegicus. Nature of the series: Oral bioavailability in Sprague-Dawley rat plasma at 6 mg/kg by UPLC-MS/MS analysis. The class given is ADME, organism-based. The following applies: in vivo. Summed up: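 Male Sprague-Dawley rats (180-220 g) were fasted overnight with free access to water. Dosing was intravenous (n=2) or oral at 6 mg/kg (n=3). Heparinized blood was drawn from 0 to 1440 min. Plasma was frozen at -20°C, then precipitated with acetonitrile containing internal standard, centrifuged and analysed by UPLC-MS/MS.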

Series [10] concerns the target Vascular endothelial growth factor receptor 2 (Homo sapiens, UniProt P35968). Nature of the series: Inhibition of VEGFR2 (unknown origin) using FAM-labeled peptide as substrate preincubated for 5 to 10 mins followed by substrate/ATP addition measured after 30 to 60 mins by mobility shift assay. Summed up: (§3)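 Caliper mobility-shift assay with FAM-labeled peptide substrate. Buffer: 50 mM HEPES pH 7.5, 0.0015% Brij-35, 10 mM MgCl2, 2 mM DTT, with kinase-specific enzyme levels. […] Incubation was 30-60 min at 28°C, stopped with EDTA buffer. Read-out was % conversion.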

The target in series [11] is Mast/stem cell growth factor receptor Kit (Homo sapiens, UniProt P10721). Nature of the series: Inhibition of c-Kit (unknown origin) using FAM-labeled peptide as substrate preincubated for 5 to 10 mins followed by substrate/ATP addition measured after 30 to 60 mins by mobility shift assay. Summed up: as §3
Series [12] deals with Proto-oncogene tyrosine-protein kinase receptor Ret (Homo sapiens, UniProt P07949). Nature of the series: Inhibition of RET (unknown origin) using FAM-labeled peptide as substrate preincubated for 5 to 10 mins followed by substrate/ATP addition measured after 30 to 60 mins by mobility shift assay. Summed up:
as §3

Series [13] concerns the target Insulin-like growth factor 1 receptor (Homo sapiens, UniProt P08069). Nature of the series: Inhibition of IGF1R (unknown origin) using FAM-labeled peptide as substrate preincubated for 5 to 10 mins followed by substrate/ATP addition measured after 30 to 60 mins by mobility shift assay. Summed up: as §3
Series [14] concerns NCI-H1993. Nature of the series: Antitumor activity against human NCI-H1993 cells xenografted in BALB/c athymic nude mouse assessed as tumor growth inhibition at 1 mg/kg, po administered once daily for 3 weeks. The class given is functional. The following applies: 504 h, read-out: TGI. Summed up: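 BALB/c nude mice, 5-6 weeks old, kept under SPF conditions, received 7×10^6 NCI-H1993 cells s.c. in the right flank. At 150-250 mm³ they were sorted and randomized, n=7 per group, with vehicle controls. Dosing was oral, once daily for 3 weeks. […] Mean±SEM, Student's t-test.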
(In general: A xenograft is tissue or cells of one species grown in another, often human tumour cells in immunodeficient mice.)

Series [15] relates to SNU-5. Nature of the series: Antitumor activity against human SNU5 cells xenografted in BALB/c athymic nude mouse assessed as percent tumor regression at 0.3 mg/kg, po administered once daily for 2 weeks. It is filed as functional. Summed up: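 Nude BALB/c mice, 5-6 weeks old, under SPF conditions, were implanted s.c. in the right flank with 6×10^6 SNU-5 cells. Groups were sorted at 100-200 mm³, n=6, with vehicle controls. Oral dosing once daily for 2 weeks. Percent tumor regression = 100% × (treated day 0 − treated final)/treated day 0. Mean±SEM, Student's t-test.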

For series [16], the system named is Mus musculus. Nature of the series: Toxicity in BALB/c athymic nude mouse xenografted with human NCI-H1993 cells assessed as body weight loss at 0.1 to 10 mg/kg, po administered once daily for 3 weeks. The class given is organism-based. As to conditions: in vivo, 504 h. Summed up: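 Female/male BALB/c nude mice (5-6 weeks, SPF). NCI-H1993 cells (7×10^6 in 140 µL) or SNU-5 cells (6×10^6 in 200 µL) injected s.c. into the right flank. Dosing started at mean tumour volume 150-250 mm³ (NCI-H1993) or 100-200 mm³ (SNU-5). Randomized, n = 7 (NCI-H1993) or 6 (SNU-5) per group. Oral dosing once daily; vehicle controls. Body weight and signs of toxicity monitored during treatment.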

The record followed here is ChEMBL document CHEMBL4020721 (Eur J Med Chem, 2017).

A value given as a limit tells only on which side of the number the result lay.

For orientation: inhibition means the drop in the measured response relative to a control, in per cent. A word on the IC50: it is the point on the concentration scale where inhibition reaches its midpoint.

T1 sequence (P08684 whole entry): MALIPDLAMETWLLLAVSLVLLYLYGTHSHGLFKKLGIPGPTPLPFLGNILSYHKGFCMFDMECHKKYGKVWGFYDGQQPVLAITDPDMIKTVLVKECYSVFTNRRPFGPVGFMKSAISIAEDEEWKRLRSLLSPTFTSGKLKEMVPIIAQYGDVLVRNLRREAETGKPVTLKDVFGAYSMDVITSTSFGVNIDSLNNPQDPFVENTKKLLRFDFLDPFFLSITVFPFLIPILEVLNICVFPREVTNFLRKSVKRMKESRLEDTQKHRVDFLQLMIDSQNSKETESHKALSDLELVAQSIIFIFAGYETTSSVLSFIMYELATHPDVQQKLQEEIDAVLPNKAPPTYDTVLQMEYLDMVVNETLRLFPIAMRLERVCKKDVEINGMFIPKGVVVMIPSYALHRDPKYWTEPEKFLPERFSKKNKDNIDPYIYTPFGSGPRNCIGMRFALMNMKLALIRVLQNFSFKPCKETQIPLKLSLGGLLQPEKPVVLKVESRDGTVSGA
Proto-oncogene tyrosine-protein kinase receptor Ret, sequence (P07949 whole entry): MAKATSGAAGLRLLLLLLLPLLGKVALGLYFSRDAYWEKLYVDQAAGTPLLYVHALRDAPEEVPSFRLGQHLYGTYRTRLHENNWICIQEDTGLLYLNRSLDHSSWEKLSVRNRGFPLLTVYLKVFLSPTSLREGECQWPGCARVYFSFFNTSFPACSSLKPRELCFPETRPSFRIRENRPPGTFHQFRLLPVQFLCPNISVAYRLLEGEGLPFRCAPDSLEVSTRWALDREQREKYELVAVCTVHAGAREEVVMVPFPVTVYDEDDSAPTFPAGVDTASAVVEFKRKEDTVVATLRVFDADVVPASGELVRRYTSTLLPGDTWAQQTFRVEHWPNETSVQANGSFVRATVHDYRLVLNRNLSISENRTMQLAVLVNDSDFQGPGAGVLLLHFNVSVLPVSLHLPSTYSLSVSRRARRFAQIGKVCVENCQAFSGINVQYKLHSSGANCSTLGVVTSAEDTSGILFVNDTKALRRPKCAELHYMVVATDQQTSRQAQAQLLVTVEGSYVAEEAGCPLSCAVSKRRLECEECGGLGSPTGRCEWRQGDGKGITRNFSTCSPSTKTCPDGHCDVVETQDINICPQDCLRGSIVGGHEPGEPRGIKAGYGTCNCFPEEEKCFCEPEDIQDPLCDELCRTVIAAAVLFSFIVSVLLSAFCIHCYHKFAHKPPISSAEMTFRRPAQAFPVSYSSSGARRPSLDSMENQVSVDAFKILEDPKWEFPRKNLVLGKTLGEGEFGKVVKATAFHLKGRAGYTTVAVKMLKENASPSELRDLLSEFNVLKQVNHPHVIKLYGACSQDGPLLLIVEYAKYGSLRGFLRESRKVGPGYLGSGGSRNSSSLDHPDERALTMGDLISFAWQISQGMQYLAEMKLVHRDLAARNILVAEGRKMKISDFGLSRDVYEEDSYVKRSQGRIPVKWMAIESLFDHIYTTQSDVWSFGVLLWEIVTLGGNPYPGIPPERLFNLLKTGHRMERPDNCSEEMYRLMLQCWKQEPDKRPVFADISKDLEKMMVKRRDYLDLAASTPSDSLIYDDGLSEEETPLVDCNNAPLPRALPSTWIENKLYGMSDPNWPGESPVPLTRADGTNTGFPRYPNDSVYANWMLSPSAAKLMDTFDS
Insulin-like growth factor 1 receptor, sequence (P08069 31-736 limits assumed): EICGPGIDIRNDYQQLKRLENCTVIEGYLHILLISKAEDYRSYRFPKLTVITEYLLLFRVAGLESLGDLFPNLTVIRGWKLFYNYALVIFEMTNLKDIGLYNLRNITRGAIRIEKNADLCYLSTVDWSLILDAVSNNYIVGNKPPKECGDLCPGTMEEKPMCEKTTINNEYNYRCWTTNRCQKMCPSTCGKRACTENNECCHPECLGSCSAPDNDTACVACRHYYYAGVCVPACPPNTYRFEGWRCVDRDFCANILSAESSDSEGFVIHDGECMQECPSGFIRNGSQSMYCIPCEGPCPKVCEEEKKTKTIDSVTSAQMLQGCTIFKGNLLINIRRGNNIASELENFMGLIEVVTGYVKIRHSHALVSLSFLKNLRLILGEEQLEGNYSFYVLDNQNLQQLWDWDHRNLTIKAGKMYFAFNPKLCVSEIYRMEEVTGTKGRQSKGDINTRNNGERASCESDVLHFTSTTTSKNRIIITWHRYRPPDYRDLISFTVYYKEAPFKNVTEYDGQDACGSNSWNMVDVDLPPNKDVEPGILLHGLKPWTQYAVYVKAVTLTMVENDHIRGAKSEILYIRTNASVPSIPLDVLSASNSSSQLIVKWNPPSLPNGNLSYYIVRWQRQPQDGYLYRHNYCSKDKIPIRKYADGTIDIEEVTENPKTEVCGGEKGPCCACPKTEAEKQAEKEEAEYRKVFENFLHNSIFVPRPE
Insulin-like growth factor 1 receptor, sequence (P08069 741-1367 limits assumed): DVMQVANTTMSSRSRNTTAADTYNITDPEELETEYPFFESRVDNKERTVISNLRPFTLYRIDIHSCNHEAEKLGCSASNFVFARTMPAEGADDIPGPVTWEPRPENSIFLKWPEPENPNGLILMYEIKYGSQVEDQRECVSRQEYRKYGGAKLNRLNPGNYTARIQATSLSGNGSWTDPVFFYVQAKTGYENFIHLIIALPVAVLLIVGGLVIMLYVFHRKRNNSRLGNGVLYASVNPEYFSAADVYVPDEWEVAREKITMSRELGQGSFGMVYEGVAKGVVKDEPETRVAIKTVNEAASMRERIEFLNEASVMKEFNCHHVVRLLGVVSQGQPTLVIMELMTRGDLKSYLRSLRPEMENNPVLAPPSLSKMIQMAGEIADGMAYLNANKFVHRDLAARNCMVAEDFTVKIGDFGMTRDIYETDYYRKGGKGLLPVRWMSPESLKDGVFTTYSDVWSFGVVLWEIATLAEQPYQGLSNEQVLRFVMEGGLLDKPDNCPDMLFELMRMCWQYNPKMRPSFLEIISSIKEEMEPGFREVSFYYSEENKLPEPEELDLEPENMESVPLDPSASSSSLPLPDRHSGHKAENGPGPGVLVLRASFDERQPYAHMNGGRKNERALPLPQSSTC
Vascular endothelial growth factor receptor 2, sequence (P35968 whole entry): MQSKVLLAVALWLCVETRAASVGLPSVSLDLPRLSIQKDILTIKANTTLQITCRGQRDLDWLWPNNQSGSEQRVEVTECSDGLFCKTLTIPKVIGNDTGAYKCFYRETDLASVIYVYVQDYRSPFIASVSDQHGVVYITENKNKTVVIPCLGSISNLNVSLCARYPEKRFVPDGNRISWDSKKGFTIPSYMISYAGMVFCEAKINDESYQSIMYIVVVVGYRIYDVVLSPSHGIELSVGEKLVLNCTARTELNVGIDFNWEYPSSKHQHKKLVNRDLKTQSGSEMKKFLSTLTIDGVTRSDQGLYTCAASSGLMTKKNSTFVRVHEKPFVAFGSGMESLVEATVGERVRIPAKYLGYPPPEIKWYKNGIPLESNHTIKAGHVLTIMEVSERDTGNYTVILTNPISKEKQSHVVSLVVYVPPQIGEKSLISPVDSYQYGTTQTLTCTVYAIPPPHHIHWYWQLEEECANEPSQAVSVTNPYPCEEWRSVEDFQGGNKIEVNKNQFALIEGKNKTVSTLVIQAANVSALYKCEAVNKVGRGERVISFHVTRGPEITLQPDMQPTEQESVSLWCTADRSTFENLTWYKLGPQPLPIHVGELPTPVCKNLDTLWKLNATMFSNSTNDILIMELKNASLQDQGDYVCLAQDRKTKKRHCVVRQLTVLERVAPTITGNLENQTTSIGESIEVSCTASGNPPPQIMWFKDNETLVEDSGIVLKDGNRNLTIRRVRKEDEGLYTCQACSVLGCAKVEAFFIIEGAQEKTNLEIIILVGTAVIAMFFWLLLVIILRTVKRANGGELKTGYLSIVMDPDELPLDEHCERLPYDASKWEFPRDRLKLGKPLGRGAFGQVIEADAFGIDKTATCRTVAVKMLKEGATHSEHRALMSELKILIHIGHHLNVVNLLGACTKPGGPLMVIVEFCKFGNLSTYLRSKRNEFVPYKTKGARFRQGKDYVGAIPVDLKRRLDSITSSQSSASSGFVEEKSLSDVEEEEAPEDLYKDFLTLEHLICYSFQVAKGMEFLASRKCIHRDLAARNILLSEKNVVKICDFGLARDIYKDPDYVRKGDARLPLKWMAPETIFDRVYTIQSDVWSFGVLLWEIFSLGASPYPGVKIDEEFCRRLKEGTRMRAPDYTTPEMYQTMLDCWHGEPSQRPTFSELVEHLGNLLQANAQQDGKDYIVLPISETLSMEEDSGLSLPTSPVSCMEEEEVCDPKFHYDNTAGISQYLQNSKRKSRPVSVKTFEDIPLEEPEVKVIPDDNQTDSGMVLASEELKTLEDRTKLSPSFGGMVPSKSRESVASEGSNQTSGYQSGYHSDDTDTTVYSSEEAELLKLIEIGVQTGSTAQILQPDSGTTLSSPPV
CYP2C19, sequence (P33261 whole entry): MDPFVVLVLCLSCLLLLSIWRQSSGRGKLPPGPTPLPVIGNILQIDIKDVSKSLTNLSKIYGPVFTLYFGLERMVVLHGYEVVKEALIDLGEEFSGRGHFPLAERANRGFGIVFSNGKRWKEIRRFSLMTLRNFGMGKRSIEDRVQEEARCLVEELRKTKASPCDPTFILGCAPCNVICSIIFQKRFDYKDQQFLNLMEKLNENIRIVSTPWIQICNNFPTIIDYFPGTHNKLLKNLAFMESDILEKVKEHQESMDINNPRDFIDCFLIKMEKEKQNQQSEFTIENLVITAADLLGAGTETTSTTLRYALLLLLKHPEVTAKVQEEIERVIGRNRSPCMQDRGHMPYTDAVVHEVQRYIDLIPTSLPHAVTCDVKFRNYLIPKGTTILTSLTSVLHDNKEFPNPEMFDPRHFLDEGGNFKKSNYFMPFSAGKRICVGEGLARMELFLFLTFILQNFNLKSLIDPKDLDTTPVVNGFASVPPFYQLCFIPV

As to `CC(c1cc2cc(-c3cnn(C)c3)cnc2cc1F)n1nnc2ncc(-c3cnn(CCO)c3)nc21` (stereo in doubt; 14), the inhibition at 20 min, 10 µM in series [1] and in series [6] was < 50% each time. Further, the half-maximal inhibitory concentration (IC50) was 0.0011 µM in series [2]; 0.002 µM in series [3]; 18.4 µM in [10]; 5.4 µM in [11]; > 30 µM in series [12]; > 30 µM in [13]. The microsomal CLint at 1 µM in series [4] and in [5] was 5 µL/min/mg throughout. For the same molecule, the inhibition at 10 µM in series [7] and in series [8] was < 50% in each case. The same molecule registered a F in [9] of 12.1%. Further, the inhibition in vivo at 1 mg/kg in series [14] came to 78.7%. For the same molecule, the Activity in series [15] was 34%; in series [16], “Non-Toxic”.
